Test results reported in ChEMBL document CHEMBL2331390, “Telomere shortening and cell senescence induced by perylene derivatives in A549 human lung cancer cells” (Bioorg Med Chem, 2013).
Calls of active or inactive are those of the source. The rule behind the calls is not given here.

Columns and labels:
A549 [1] = assay: Cytotoxicity against human A549 cells assessed as colony formation at 0.4 uM incubated for 78 days followed by subculturing in compound-free medium measured after 14 days by crystal violet staining method relative to control; assay type: functional
In short: (§1)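 A549 cells from the long-term culture (0.4 or 0.8 μM, medium changed every 3 days, replated every 6 days) were collected on the stated day. 2×10^3 cells seeded per 10-cm dish, fed every 4-5 days. Colonies stained with crystal violet after 14 days and counted; expressed as % of control. Controls under 25 colonies excluded. Three independent experiments.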

A549 [2] = assay: Binding affinity to human TERT promoter DNA sequence in human A549 cells assessed as telomere restriction fragment length at 0.8 uM after 78 days by TeloTAGGG-based chemiluminescence assay (reference value: 3.4 kb); assay type: cell-based
In short: (§2)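 Genomic DNA from A549 cells kept long-term with 0.4 or 0.8 μM compound (medium changed every 3 days, replated every 6 days). DNA isolated with DNAzol. 2 µg digested with RsaI/HinfI, run on 0.8% agarose, Southern-blotted, hybridized with DIG-labeled telomeric probe, anti-DIG alkaline phosphatase, chemiluminescence. Mean TRF = Σ(ODi)/Σ(ODi/Li).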

A549 [3] = assay: Cytotoxicity against human A549 cells assessed as colony formation at 0.8 uM incubated for 30 days followed by subculturing in compound-free medium measured after 14 days by crystal violet staining method relative to control; assay type: functional; in short: as §1
A549 [4] = assay: Cytotoxicity against human A549 cells assessed as colony formation at 0.8 uM incubated for 6 days followed by subculturing in compound-free medium measured after 14 days by crystal violet staining method relative to control; assay type: functional; in short: as §1
A549 [5] = assay: Binding affinity to human TERT promoter DNA sequence in human A549 cells assessed as telomere restriction fragment length at 0.4 uM after 78 days by TeloTAGGG-based chemiluminescence assay (reference value: 3.4 kb); assay type: cell-based; in short: as §2
A549 [6] = assay: Induction of senescence in human A549 cells assessed as increase in beta-galactosidase activity at 0.4 to 0.8 uM incubated for 78 days followed by subculturing on compound-free medium measured after 48 hrs by fluorescence microscopic analysis; assay type: functional, cell-based
In short: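 A549 cells from the long-term treatment replated and grown 48 h. Fixed in 2% formaldehyde/0.2% glutaraldehyde for 5 min at RT. Stained overnight with 1 mg/ml X-gal in pH 6 citrate/phosphate buffer with 5 mM ferro/ferricyanide, 150 mM NaCl, 2 mM MgCl2. Enlarged blue cells scored by microscopy.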

A549 [7] = assay: Antiproliferative activity against human A549 cells assessed as decrease in cell viability at 0.8 uM after 78 days relative to control; assay type: functional, cell-based
In short: (§3)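 A549 cells (1.5×10^5) seeded in RPMI 1640 + 10% FBS with 0.4 or 0.8 μM perylene or medium only. Medium changed every 3 days. Every 6 days, at confluence, cells were trypsinized, counted by hemocytometer and replated at 1.5×10^5. Population doublings n = (log Pn − log P0)/log 2, cumulated against time. Three independent experiments.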

A549 [8] = assay: Binding affinity to human TERT promoter DNA sequence in human A549 cells assessed as telomere restriction fragment length at 0.4 uM after 6 days by TeloTAGGG-based chemiluminescence assay (reference value: 3.4 kb); assay type: cell-based; in short: as §2
A549 [9] = assay: Binding affinity to human TERT promoter DNA sequence in human A549 cells assessed as decrease in TERT mRNA expression at 6 uM after 24 hrs by semi-quantitative PCR analysis relative to control; assay type: cell-based; set-up: scale not given: the % may be the effect or the level left
In short: (§4)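 A549 cells (3.0×10^5) grown 24 h in RPMI 1640 + 10% FBS at 37 °C, 5% CO2, then exposed to compound for 24 h. Total RNA by Trizol, reverse transcribed, hTERT amplified with specific primers. Semi-quantitative and real-time SYBR Green PCR (45 cycles), standard-curve method, normalized to GAPDH. Three independent experiments.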

[10] = Binding affinity to TSG4 primer DNA (unknown origin) assessed as inhibition of telomerase-mediated extension of primer […] by fluorescence-based TRAP assay
In short: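 Cell-free TRAP. Compound preincubated with TSG4 primer in telomerase buffer (20 mM Tris-HCl pH 7.4, 1.5 mM MgCl2, 63 mM KCl, 1 mM EGTA, 200 µM dNTPs) at 37 °C for 2 h. Crude telomerase (50 ng) from telomerase-transfected HEK293T added, 30 °C for 30 min. Compound removed by phenol-chloroform, products ethanol-precipitated, PCR with FAM-tagged primer, 8% native PAGE, phosphoimaging. IC50 ± SD from three experiments.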

A549 [11] = assay: Binding affinity to human TERT promoter DNA sequence in human A549 cells assessed as telomere restriction fragment length at 0.8 uM after 30 days by TeloTAGGG-based chemiluminescence assay (reference value: 3.3 kb); assay type: cell-based; in short: as §2
A549 [12] = assay: Binding affinity to human TERT promoter DNA sequence in human A549 cells assessed as inhibition of telomerase-mediated MTS primer extension after 24 hrs by fluorescence-based TRAP assay; assay type: cell-based
In short: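 A549 cells exposed to compound for 24 h, lysed in CHAPS buffer, protein measured by Bradford. 6 µg lysate protein used as telomerase source in fluorescent TRAP with MTS primer (no G-quadruplex motif), with no phenol-chloroform step. FAM-primer PCR, native PAGE, fluorescence quantified. Mean ± SD of three experiments.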

A549 [13] = assay: Binding affinity to human TERT promoter DNA sequence in human A549 cells assessed as telomere restriction fragment length at 0.8 uM after 6 days by TeloTAGGG-based chemiluminescence assay (reference value: 3.4 kb); assay type: cell-based; in short: as §2
A549 [14] = assay: Cytotoxicity against human A549 cells assessed as colony formation at 0.8 uM incubated for 78 days followed by subculturing in compound-free medium measured after 14 days by crystal violet staining method relative to control; assay type: functional; in short: as §1
Homo sapiens [15] = species: Homo sapiens; assay: Binding affinity to human telomeric 5'-AGATAGTTAGGGTTAGGGTTAGGGTTAGGGTT-3' DNA assessed as induction of intramoleculsr G-quadruplex formation after 10 hrs by PAGE analysis
In short: (§5)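 FAM-labeled G-rich strand (2 µM) and complementary C-rich strand (2 µM) with compound in 10 mM Tris-HCl pH 7.4, 100 mM KCl. Heated to 95 °C for 5 min, slowly cooled to 55 °C, held 10 h, then cooled to 4 °C. Duplex vs G-quadruplex resolved on 16% native PAGE with 50 mM KCl (4 °C, 350 V, 10 h) and fluorescence-imaged.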

A549 [16] = assay: Cytotoxicity against human A549 cells assessed as reduction in colony formation incubated for 30 days followed by subculturing in compound-free medium measured after 14 days by crystal violet staining method; assay type: functional, cell-based; in short: as §1
A549 [17] = assay: Binding affinity to human TERT promoter DNA sequence in human A549 cells assessed as telomere restriction fragment length at 0.4 uM after 30 days by TeloTAGGG-based chemiluminescence assay (reference value: 3.3 kb); assay type: cell-based; in short: as §2
A549 [18] = assay: Binding affinity to human TERT promoter DNA sequence in human A549 cells assessed as decrease in TERT mRNA expression after 24 hrs by semi-quantitative PCR analysis; assay type: cell-based; in short: as §4
Homo sapiens [19] = species: Homo sapiens; assay: Binding affinity to human TERT2 5'-GGGGGCTGGGCCGGGGACCCGGGAGGGGTCGGGACGGGGCGGGG-3' DNA assessed as induction of intermolecular G-quadruplex formation at 8 to 32 uM after 10 hrs by PAGE analysis; in short: as §5
A549 [20] = assay: Antiproliferative activity against human A549 cells assessed as decrease in population doubling at 0.8 uM after 78 days relative to control; assay type: functional; set-up: scale not given: the % may be the effect or the level left; in short: as §3
A549 [21] = assay: Antiproliferative activity against human A549 cells assessed as decrease in population doubling at 0.4 uM after 78 days; assay type: functional, cell-based; in short: as §3
A549 [22] = assay: Cytotoxicity against human A549 cells assessed as colony formation at 0.4 uM incubated for 30 days followed by subculturing in compound-free medium measured after 14 days by crystal violet staining method relative to control; assay type: functional; in short: as §1
A549 [23] = assay: Cytotoxicity against human A549 cells assessed as colony formation at 0.4 uM incubated for 6 days followed by subculturing in compound-free medium measured after 14 days by crystal violet staining method relative to control; assay type: functional; in short: as §1
Homo sapiens [24] = species: Homo sapiens; assay: Binding affinity to human TERT1 5'-AAGGGGAGGGGCTGGGAGGGCCCGGA-3' DNA assessed as induction of intramoleculsr G-quadruplex formation after 10 hrs by PAGE analysis; in short: as §5

**Q.** What does the source list for O=C1c2ccc3c4ccc5c6c(ccc(c7ccc(c2c37)C(=O)N1CCN1CCCCC1)c64)C(=O)N(CCN1CCCCC1)C5=O?
**A.** Activity (A549 [1]): 78%; Activity (A549 [2]): 2.7 kilobase; Activity (A549 [3]): 89%; Activity (A549 [4]): 93%; Activity (A549 [5]): 3 kilobase; Activity (A549 [6]): inactive; Activity (A549 [7]): inactive; Activity (A549 [8]): 3.6 kilobase; Activity (A549 [9]): 68%; IC50 [10]: 1.4 µM; inhibition [10]: Dose-dependent effect; Activity (A549 [11]): 3.1 kilobase; Activity (A549 [12]): Dose-dependent effect; Activity (A549 [13]): 3.5 kilobase; Activity (A549 [14]): 66%; Activity (Homo sapiens [15]): Dose-dependent effect; Activity (A549 [16]): Dose-dependent effect; Activity (A549 [17]): 3.3 kilobase; Activity (A549 [18]): Dose-dependent effect; Activity (Homo sapiens [19]): Active; Activity (A549 [20]): 20%; Activity (A549 [21]): inactive; Activity (A549 [22]): 96%; Activity (A549 [23]): 95%; Activity (Homo sapiens [24]): Dose-dependent effect
